Source: PubChem BioAssay (several laboratories)
pCIP destab: compounds decreasing mouse p/CIP protein stability. Q05BA5. 0.01% of 290,000 active. decrease of EGFP signal, % at 10 µM. F442A p/CIP-EGFP cells, EGFP fluorescence, 16 h;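 active = EGFP signal decrease of at least 30% at 10 µM or well 3 SD below plate mean, unless failing retest; inactive = the rest, including hits failing retest or dose response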
JMJD2C inh: human JMJD2C demethylase inhibition; GST-JMJD2C(1-420) H3K9me3 demethylation, DELFIA europium; inhibition, % at 2.35 µM; 0.069% of 330,000 active; AID 2099;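 active = more than half of a compound's replicate wells show inhibition beyond 50%, single wells judged on their own value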;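 also: signal counts dimethyl H3K9 product captured on neutravidin plate; 0% = median of DMSO wells and 100% = 0.3 times that DMSO median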
T cruzi repl: blocks replication of Trypanosoma cruzi. T. cruzi beta-gal in NIH3T3, luminescence, 90 h. inhibition, % (test concentration not listed). 1.4% of 300,000 active;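 active = mean inhibition across valid replicates above about 55%, limit read from the data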;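 also: signal also drops with host cell toxicity which is not excluded here; 0% = plate median of DMSO wells and 100% = zero luminescence signal; higher percent means less beta-gal luminescence so fewer parasites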
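Incubation – ≥90 h infection period, 3 h prior cell attachment · System – NIH/3T3 fibroblasts plus reporter T. cruzi · Doses – compound pinned at 50 nL/well, DMSO · Read-out basis – percent inhibition of parasite-derived β-gal signal · Signal – luminescent β-galactosidase signal after 60 min lysis · Also added – 5000 T. cruzi trypomastigotes/well · Medium – Low-serum DMEM with 2% FBS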
Cardio protect: protects H9c2 cardiomyocytes from peroxide injury | H2O2 injury protection, ATPLite, 2 h | protection from H2O2 cell death, % at 20 µM | 0.63% of 360,000 active | AID 588492;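 active = compounds giving at least 50% protection of heart cells from peroxide-induced death in the single-dose screen, raw or plate-pattern-corrected value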;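 also: 0% = DMSO wells with peroxide and 100% = DMSO wells without peroxide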
PP5 inh: inhibitors of human protein phosphatase 5 (PP5); P53041; purified PP5c, OMFP substrate fluorescence; inhibition, % at 6.7 µM; 0.18% of 320,000 active; AID 1987;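 active = inhibition above the campaign's mean inhibition across all tested compounds plus 3 SD, cut at about 9.5% in these data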;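 also: 0% = DMSO only and 100% = 100 µM cantharidin control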
Target sequence (P53041 whole entry, looked up): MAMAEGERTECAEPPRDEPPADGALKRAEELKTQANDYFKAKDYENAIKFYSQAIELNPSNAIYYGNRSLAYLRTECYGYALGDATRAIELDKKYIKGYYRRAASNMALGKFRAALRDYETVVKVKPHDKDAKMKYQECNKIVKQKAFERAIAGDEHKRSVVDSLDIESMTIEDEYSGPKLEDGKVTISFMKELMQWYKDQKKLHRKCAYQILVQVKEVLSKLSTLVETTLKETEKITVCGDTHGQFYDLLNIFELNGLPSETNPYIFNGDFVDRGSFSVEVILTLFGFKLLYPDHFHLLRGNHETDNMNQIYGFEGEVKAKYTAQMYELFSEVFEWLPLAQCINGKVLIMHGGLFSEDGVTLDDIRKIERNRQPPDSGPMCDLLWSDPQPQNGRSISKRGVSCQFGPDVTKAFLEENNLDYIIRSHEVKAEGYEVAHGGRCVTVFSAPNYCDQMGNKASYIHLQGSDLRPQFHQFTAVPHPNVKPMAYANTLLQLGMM
Fh CTSL1 inh: cathepsin L1 inhibition, PFM18AAP counter-screen; recombinant F. hepatica cathepsin L1, Z-Leu-Arg-MCA fluorescence; inhibition, % at 5.96 µM; 0.49% of 300,000 active; AID 1906;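 active = inhibition above the mean of all tested compounds plus 3 SD, set per screening campaign, cut at about 17% in these data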;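 also: 0% = plate median of test compound wells and 100% = 1 µM Z-Phe-Ala-diazomethylketone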
* = called active by the depositor; i = inactive; ? = inconclusive; · = no result shown. In the library only some 2.4% were active in any assay of this set; here they are far more common.

SMILES	pCIP destab	JMJD2C inh	T cruzi repl	Cardio protect	PP5 inh	Fh CTSL1 inh
Cc1cc(-n2c(C)cc(C(=O)COc3ccc4ccc(=O)oc4c3)c2C)no1	2	3	14	70*	2	-1
COCc1cc(C)nc(SCC(=O)Nc2cc(C(F)(F)F)ccc2N2CCOCC2)c1C#N	-16	12	67*	-2	3	4
CCOC(=O)c1c(-c2ccco2)csc1NC(=O)COC(=O)c1cnc(C)cn1	·	-48	-4	3	1	31*
CC(C)=CCC/C(C)=C/CNC(=O)C[C@H]1C[C@H](C(=O)N2CCCCC2)[C@@]2(CCc3ccccc3)c3[nH]c4cc(CCC(=O)N(C)C)ccc4c3CCN2C1=O	·	·	·	-6	·	·
Nc1ccccc1Nc1cc(-c2ccccc2)nn1-c1cccc(Cl)c1	-5	2	58*	-2	7	0
COc1cccc(-c2cc3nc(-c4ccccc4)cc(N4CCC5(CC4)OCCO5)n3n2)c1	-20	8	55*	28	3	1
COc1ccc(C(CC(=O)Nc2ccccc2OC)n2cccc2)cc1 (configuration not stated)	-20	-3	5	44	3	-1
COc1ccc(N=Cc2nc(-c3ccccc3)oc2OC(C)=O)cc1	-4	-2	-2	0	-2	20*
CCN(CC)S(=O)(=O)c1ccc(NC(=O)c2cc(C(=O)OC)cc([N+](=O)[O-])c2)cc1	-15	2	?	3	3	-7
COc1ccc(N2CCN(C(=O)c3ccc(Cn4nc(C)c([N+](=O)[O-])c4C)o3)CC2)cc1	-11	-10	17	-4	·	·
COc1ccc(C(=O)COC(=O)CNC(=O)C2CCCCC2)c(OC)c1	-13	5	-10	7	1	35*
CCSc1nnc(N)s1	1	-7	-15	76*	0	-2
CC(=O)N1CC=CC1(CC(C)C)C(=O)NCc1cc(F)cc(C(F)(F)F)c1 (configuration not stated)	1	3	1	-1	1	55*
Cc1cc(C)nc(NC(N)=NC(C)c2ccccc2)n1 (configuration not stated)	-12	51*	-8	·	1	-2
COc1cccc(/C=N/Nc2nc(Nc3ccc([N+](=O)[O-])cc3)nc(N3CCCC3)n2)c1O	-4	-4	55*	20	5	4
O=C(Nc1nccs1)c1cn(-c2ccccc2)nc1-c1ccncc1	1	-1	15	19	2	1
COc1ccc(N2C(=O)C(C)(C)C2c2c(O)ccc3ccccc23)cc1 (configuration not stated)	-3	2	5	-4	7	17*
O=C1C(Cl)=C(Nc2ccc3cn[nH]c3c2)C(=O)c2ccccc21	59*	-7	59*	-19	4	28*
Cc1ccc(S(=O)(=O)Nc2ccc(Nc3nccn4c(-c5cccc(OC(F)(F)F)c5)cnc34)cc2)cc1	·	·	·	-15	·	·
Cc1ccc(OCC(=O)NCCCNC(=O)c2ccco2)cc1	-10	-14	-11	3	0	3
O=C(NCc1ccccn1)c1c(-c2ccccc2)sc2ccccc12	·	1	·	41	·	·
CNc1nc(-c2ccccn2)nnc1-c1ccccc1	-2	1	6	52*	1	4
O=C(CCc1ccc(S(=O)(=O)NCc2ccccc2)cc1)NCc1ccc2c(c1)OCO2	-2	52*	5	4	-1	2
COC(=O)c1ccc(/C=C2/SC(=S)N(CCCC(=O)Nc3ccccn3)C2=O)cc1	-6	-10	11	1	0	3
CC(/C=N/NC(=O)c1nnn(-c2nonc2N)c1C(C)C)=C\c1ccco1	-4	-2	3	-5	0	16
SMILES	pCIP destab	JMJD2C inh	T cruzi repl	Cardio protect	PP5 inh	Fh CTSL1 inh
Cc1onc(-c2ccccc2)c1C(=O)NC(=S)NNC(=O)c1ccc(O)cc1O	7	17	-31	51*	2	1
COC(=O)c1ccc(C(C(=O)NC2CCCCC2)N(Cc2ccc(F)cc2)C(=O)Cc2cccs2)cc1 (configuration not stated)	10	4	13	15	-1	0
COc1ccccc1CCNC(=O)c1cc(-c2ccncc2)nc2ccc(Br)cc12	2	2	89*	-14	·	·
O=C(Nc1nc2ccc(Cl)cc2s1)C1CCCO1 (configuration not stated)	-2	-5	32	-4	-1	0
Cc1cc(NC(c2cccnc2)c2ccc3cccnc3c2O)no1 (configuration not stated)	-12	-13	50	57*	4	2
O=C(NNC(=O)c1cc(Br)ccc1Cl)c1csc(N2CCOCC2)n1	10	10	3	4	1	-1
Cc1cc(C)n(-c2nc(Nc3ccccc3C)nc(-n3nc(C)cc3C)n2)n1	-9	-17	70*	·	4	1
O=C(CN1CCN(S(=O)(=O)c2ccccc2F)CC1)N1CCc2ccccc2C1	·	6	·	0	·	·
Cc1ccc(C(=O)Oc2oc(-c3ccccc3)nc2C=Nc2ccc(N(C)C)cc2)cc1	-15	1	-8	-14	2	10
O=C1N(Cc2ccccc2)c2ccccc2OC1(F)F	·	·	·	-3	·	·
Cc1c(Cl)cccc1NC(=O)CCCn1cnc([N+](=O)[O-])n1	13	-29	56*	14	3	2
COC(=O)c1ccc(CNC(=O)Cn2cnc3c(OCc4ccccc4)ncnc32)cc1	·	18	·	-5	·	·
C=CCn1c(O)c(N=Nc2ccccc2O)c2ccccc21	·	9	·	-10	6	·
CCC(=O)N1CCN(c2cc(N3CCN(C)CC3)c(F)cc2[N+](=O)[O-])CC1	8	-3	69*	-1	1	-3
CC(NCc1ccncc1)C12CC3CC(CC(C3)C1)C2 (configuration not stated)	-24	-34	63*	1	0	-2
CCOC(=O)Nc1ccc2c(c1)N(C(=O)CN(C)C)c1ccccc1S2	·	·	·	-4	·	·
COc1ccc(CNC(=O)C2CCC(CNc3c(N4CCC(C)CC4)c(=O)c3=O)CC2)cc1 (configuration not stated)	-14	6	-9	5	1	-4
C/C(=N\NC(=O)c1ccccc1-n1cccc1)c1ccccn1	·	·	·	69*	·	·
CCN(CC)c1ccc(/C=C/c2ccc3ccc(OC)cc3[n+]2CC)cc1	-28	0	61*	-20	2	0
C/C(=N\O)c1noc(C)c1C(=O)Nc1nccs1	2	7	-3	-5	5	-3
Cc1nc2ccn(Cc3ccccc3)c(=O)c2cc1C(=O)N1CCN(c2ccccc2)CC1	-3	-2	15	8	0	5
O=C(CCCn1cnc([N+](=O)[O-])n1)Nc1ccc(Cl)c(Cl)c1	-6	4	82*	-1	4	-6
